# Source: PubChem BioAssay (several laboratories)
# In the library only some 7.1% were active in any assay of this set; here they are far more common.
# H69AR growth 86K – growth inhibitors of human H69AR lung tumor cells; viability, % at 10 µM; H69AR lung tumor viability, ATP luminescence, 72 h; stronger effect = lower value; hit rate 6% among 85,000; AID 598;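 active = viability at or below 40%; inactive = viability above 40%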;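 note: multidrug resistant small cell line overexpressing MRP-1 efflux transporter; 100% = mean luminescence of untreated control wells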
# HUVEC inhibit – human endothelial cell proliferation inhibition; HUVEC proliferation, CellTiter-Glo luminescence, 72 h; stronger effect = lower value; viability, % at 10 µM (by protocol); hit rate 1.1% among 86,000; AID 648;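 active = viability at or below 30%; inactive = viability above 30%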;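 note: 100% = median luminescence of DMSO-only cell control wells on each plate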
# bCat KO growth – beta-catenin-lacking colon tumor cell growth suppression; HCT116 beta-catenin knockout viability, CellTiter-Glo, 60 h; stronger effect = lower value; viability, % at 10 µM; hit rate 1.5% among 140,000; AID 818;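 active = viability at or under a set limit, the compound median less 4 SD, cut at about 6% in these data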;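 note: 0% = Hyamine 1622 control at 20 µM and 100% = untreated cell control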
# HCT116 PTEN-null – growth suppressors of cells with PTEN tumor suppressor deletion | HCT116 PTEN-null viability, CellTiter-Glo, 60 h; stronger effect = lower value | viability, % at 10 µM | hit rate 1.2% among 140,000 | AID 827;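 active = viability at or below a set limit, 4 SD under the median of all tested compounds, cut at about 3.7% in these data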;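 note: PTEN knockout HCT116 line with beta catenin targeted HCT116 as companion control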
# Fibroblast inh – blocks proliferation of human lung fibroblasts; LL 47 human lung fibroblast viability, ATP luminescence; stronger effect = lower value; viability, % at 10 µM; hit rate 1.1% among 85,000; AID 719;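 active = viability at or below 50% in the single dose screen; inactive = viability above 50%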;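 note: compound exposure lasted 72 h before the ATP readout; 100% = median luminescence of untreated cell-only wells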
#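 Benchmarks: Cell-only wells, no compound | Test system: LL 47 human lung fibroblasts, passage 12 or lower | Input: 1,150 cells/well | Measured by: CellTiter-Glo luminescence measuring cellular ATP | Medium: IMEM, 15% FBS supplement | Schedule: Overnight attachment after seeding, then 72 h compound exposure at 37 °C | Doses: Compound addition at 0.1% DMSO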
# Cav3 T inh – inhibitors of human Cav3.2 T-type calcium channel; O95180; Cav3.2-expressing cells, Fluo-4 calcium fluorescence FDSS; stronger effect = lower value; B-score at 10 µM; hit rate 4% among 100,000; AID 449739;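 active = single-dose well whose peak fluorescence ratio is a statistical outlier from its plate by either plate-standardised score or position-corrected B-score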
# Numbers without * were called inactive; / = not tested or not shown.
SMILES,H69AR growth 86K,HUVEC inhibit,bCat KO growth,HCT116 PTEN-null,Fibroblast inh,Cav3 T inh
CCOC(=O)C1CCN(C(=S)Nc2cccc(C)c2C)CC1,/,/,85.8,94.7,/,/
CCCOc1ccc(N2C(=O)CC(N3CCC(c4nncn4CC)CC3)C2=O)cc1 (stereo not drawn),95.1,95.0,96.5,105.7,101.2,/
Cc1ccccc1N=C(NOCc1ccccc1)c1nonc1N,76.6,86.0,71.4,65.4,85.4,-6.56*
OC(CNc1ccccc1)COc1ccc(OCC(O)CNc2ccccc2)cc1 (stereo not drawn),/,/,1.7*,1.6*,/,-0.451
CCn1ncc(Br)c1C(=O)Nc1ccc(C(=O)OC(C)C)cc1,100.4,103.6,97.1,91.3,110.3,-2.22
O=c1cc(N2CCC(Cc3ccccc3)CC2)[nH]c(=O)n1C1CCCCC1,27.1*,72.1,88.0,77.3,86.8,-1.01
O=C(CSc1nc2ccccc2o1)NC(=O)NCc1ccccc1,80.6,95.0,103.8,92.3,97.4,-6.52*
Cc1ccc(S(=O)(=O)NC2OC(=O)C(Cl)=C2Cl)cc1 (stereo not drawn),7.0*,80.9,89.8,89.1,97.2,-0.128
Cc1cccnc1NC(=O)Cn1nc(-c2ccccc2)oc1=S,/,/,86.3,89.6,/,/
COc1ccc(NC(=O)c2cccs2)cc1NC(=O)c1ccco1,48.5,84.0,93.0,88.3,101.5,-0.358
Cc1ccc(-c2cc(C(=O)Nc3cccnc3)c3ccccc3n2)o1,60.5,81.8,85.9,85.6,103.2,0.519
COc1cc(C2C(C(=O)c3ccco3)=C(O)C(=O)N2CCc2ccccc2)ccc1O (stereo not drawn),92.3,94.8,92.5,92.5,97.7,0.416
CN=C1S/C(=C\c2ccc(N3CCOCC3)cc2C)C(=O)N1C,/,/,101.4,96.2,/,/
COc1ccc(OC)c(C(C)NC(C)=O)c1 (stereo not drawn),100.4,90.7,102.0,107.6,102.5,0.328
COC(=O)c1c(NC(=O)COC(=O)CCc2ccc(S(=O)(=O)N3CCOCC3)cc2)sc2c1CCC2,/,/,84.9,79.5,/,/
COc1ccccc1NC(=O)c1ccc(N)cc1,97.6,84.3,103.8,105.4,97.4,-4.24*
Cn1c(=O)c2c3c(sc2n2c(SCc4ccccc4)nnc12)CCCC3,/,/,86.0,83.4,/,/
Cc1cc(F)ccc1S(=O)(=O)Nc1ccccc1C(=O)Nc1ccccc1-c1nc2ccccc2[nH]1,/,/,3.7*,3.9,/,/
COC(=O)c1cc(Br)c(=O)n(-c2cc(C)on2)c1,88.0,97.0,92.9,90.1,97.9,0.245
Cc1cc(N/N=C/c2ccc(O)c(C)c2O)nc(-c2ccccc2O)n1,/,/,1.7*,1.8*,/,/
CC1CCN(c2c([N+](=O)[O-])c(=O)oc3ccccc23)CC1,/,/,87.8,83.8,/,/
CC(C)(C)n1nnnc1C(c1cccc(C#N)c1)N1CCC(Cc2ccccc2)CC1 (stereo not drawn),87.7,96.5,69.9,73.5,91.7,-4.76*
CCN(c1ccccc1)S(=O)(=O)c1ccc(Oc2ccc(-n3ccnc3)cc2)nc1,63.6,74.7,55.2,52.2,48.7*,-1.64
Cc1noc(C)c1C(=O)Nc1sc(C)c(-c2ccccc2)c1C#N,32.0*,57.3,85.9,94.8,94.9,-3.86
Cc1ccc(Cn2cnc3ccccc32)cc1C,/,/,59.8,66.9,/,/
SMILES,H69AR growth 86K,HUVEC inhibit,bCat KO growth,HCT116 PTEN-null,Fibroblast inh,Cav3 T inh
CCCCn1nc(NC(=O)c2cccs2)c2cc3cc(OC)ccc3nc21,56.5,80.2,43.0,31.2,100.9,-4.84*
Cc1cc(Nc2nc(Cl)c(Cl)cc2Cl)n(-c2ccccc2)n1,/,/,33.3,38.2,/,/
COc1cc(C(=S)N2CCCC2)cc(Cl)c1OCC(=O)Nc1ccc(C)cc1C,/,/,90.5,80.8,/,/
COc1cc2c(cc1OC)CN(c1nc(CN3CCOCC3)nc3sc4c(c13)CCCC4)CC2,/,/,29.7,3.1*,/,/
Brc1ccccc1-c1nnc2sc(-c3ccc4c(c3)OCCO4)nn12,16.5*,72.2,34.3,34.0,86.8,-3.98
CCCCn1c(NC(=O)C2CCCCC2)nc2ccccc21,53.8,60.5,5.2*,9.2,57.0,-3.43
O=C(Nc1cccc(C(F)(F)F)c1)C12CC3CC(CC(C3)C1)C2,79.0,88.2,0.9*,1.0*,98.2,-0.632
C/C(CC(=O)Nc1c(C)cc(C)cc1C)=N\NC(=O)c1cnccn1,/,/,82.6,93.0,/,/
O=C(Nc1ccccc1)c1ccc(OC(=O)c2cc3ccccc3o2)cc1,89.4,75.2,89.2,95.2,93.5,-1.93
N#Cc1nc(COc2ccccc2)oc1N1CCCC1,/,/,94.8,91.9,/,/
COC(=O)C1=C[C@@H](C(=O)OC)[C@@H]2C3=C(C(=O)[C@]2(C)NC(=O)c2ccccc2)[C@H](C)n2c(=O)n(-c4ccccc4)c(=O)n2[C@@H]3C1,/,/,/,/,/,1.45
CSc1nnc(SCC2=NNC(=O)SC2)s1,/,/,90.7,90.6,/,/
CC(C)(Oc1ccc(Cl)cc1)C(=O)OCC(=O)N1CCCC1,94.4,101.1,101.3,98.2,102.2,-0.104
Cc1ccccc1OCCNC(=O)c1ccccc1Sc1ccccc1C#N,/,/,83.8,77.4,/,-5.52*
O=C(c1ccccc1F)N(NC(=O)C(O)(c1ccccc1)c1ccccc1)c1ccccc1,/,/,73.6,75.3,/,/
Cc1cccc(OCCCCCn2ccnc2)c1,100.4,97.7,87.3,87.9,106.2,-0.0172
Cc1cccc(-n2cnc(C(=O)N/N=C/c3ccccc3)c2)n1,99.0,76.4,101.2,98.6,102.5,1.17
C=CCn1c(-c2cccc(OC)c2)nc2nc3ccccc3nc21,34.1*,82.1,86.4,84.1,93.3,0.755
C/C(=N\NC(=O)c1c(-c2ccccc2Cl)noc1C)c1cccc(NC(=O)C(C)C)c1,/,/,99.9,94.6,/,/
CCN(CC)c1nc(C)nc2c1cnn2CCc1ccccc1,/,/,78.4,83.5,/,0.218
COC(=O)c1cccc(NC(=O)CN2CCN(c3ccc(OC)cc3)CC2)c1,90.5,99.4,100.8,97.8,98.5,0.628
CN(C)S(=O)(=O)N(CC(=O)Nc1ccc(F)c(F)c1)c1ccccc1,103.2,95.6,94.3,98.4,96.7,-0.851
CC(C)CO/C(=N/S(=O)(=O)c1ccccc1)c1ccccc1,98.4,92.5,87.8,87.6,97.1,-4.13*
O=C(Nc1ccc(Cl)cc1C(=O)Nc1ccncc1)c1ccco1,35.8*,72.7,68.0,78.5,69.6,0.314
